Where only a bound is given, the exact number is not on record here.

Results on 22 compounds are retold here after ChEMBL document CHEMBL1127706, “HIV-inhibitory natural products. 11. Comparative studies of sulfated sterols from marine invertebrates” (J Med Chem, 1994).

Assay [1] deals with CCRF-CEM. Put plainly: Effective concentration for cytoprotective effect against HIV-1 infection in CEM cells; No protection of cells to HIV-induced Killing. The assay is classed as functional, cell-based, Homo sapiens. The essentials:
(§1)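 CEM-SS cells in RPMI 1640 without phenol red (5% FBS, 2 mM L-glutamine, gentamicin), resuspended at 1×10^5 cells/mL, infected with HIV-1 RF at MOI 0.01-0.05. Sterols dissolved in DMSO, serially diluted in medium (final DMSO ≤1%), top concentration 100 μg/mL. Incubated 6 days at 37 °C, 5% CO2. Cytoprotection read by XTT tetrazolium viability, relative to uninfected untreated controls.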

Assay [2] has as its system CCRF-CEM. Briefly: Effective concentration for cytoprotective effect against HIV-2 infection in CEM cells; No protection of cells to HIV-induced Killing. It counts as functional, cell-based. As to conditions: Homo sapiens. The essentials: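 Anticytopathicity test against HIV-2 strain ROD in CEM cells at MOI 0.01-0.05. Cells were held in RPMI 1640 with 5% FBS, and sterols were given from DMSO stocks (final DMSO ≤1%), up to 100 μg/mL. Cultures ran 6 days at 37 °C. Protection from viral killing was scored as percent, with host-cell cytotoxicity assessed in parallel.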

The test system of assay [3] is Human immunodeficiency virus 1. Put plainly: Inhibition of HIV-1 mediated cytotoxicity in CEM (human leukemia) cells. It counts as functional, organism-based. As to conditions: Human immunodeficiency virus 1, CCRF-CEM. The procedure, abridged: as §1
The subject of assay [4] is Human immunodeficiency virus 2. Briefly: Inhibition of HIV-2 (CBL20) nediated cytotoxicity in CEM (human leukemia) cells. As to conditions: Human immunodeficiency virus 2, CCRF-CEM.
In assay [5] the test system is CCRF-CEM. Put plainly: Effective concentration was tested for cytoprotective effect against HIV-1 infection in CEM cells. It counts as functional, cell-based. As to conditions: Homo sapiens. The procedure, abridged:
as §1

The subject of assay [6] is CCRF-CEM. Briefly: Effective concentration was tested for cytoprotective effect against HIV-2 CBL 20 strain infection in CEM cells. Particulars: Homo sapiens. It counts as functional, cell-based. The procedure, abridged: (§2)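 HIV-2 strain CBL20 infection of CEM cells at MOI 0.01-0.05. Sterols in DMSO, diluted in complete medium (final DMSO ≤1%), maximum 100 μg/mL. Uninfected CEM-SS controls run for toxicity. XTT viability read after 6 days in culture at 37 °C, 5% CO2. Protection expressed as percent of uninfected, untreated controls.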

Assay [7] deals with CCRF-CEM. Put plainly: Effective concentration for cytoprotective effect against HIV-2 CBL 20 strain infection in CEM cells; No protection of cells to HIV-induced Killing. The assay is classed as functional, cell-based, Homo sapiens. The essentials:
as §2

For assay [8], the system named is CCRF-CEM. Briefly: Inhibitory concentration for cytoprotective effect against HIV-1 infection in CEM cells. As to conditions: Homo sapiens. The assay is classed as functional, cell-based. The procedure, abridged:
as §1

Regarding `CC(=O)O[C@@H]1C[C@H]2[C@@H]3C[C@H](OP(=O)([O-])OC4OC(CO)C(O)C(O)C4O)C4C[C@@H](OS(=O)(=O)[O-])CC[C@]4(C)[C@H]3CC[C@]2(C)[C@H]1[C@H](C)CCCC(C)C.[Na+].[Na+]` (some centres undefined), the EC50 entry is “No protection” in the assay on CCRF-CEM [1] and 13 µM in the assay on CCRF-CEM [2]. In addition, the IC50 in assay [3] and in assay [4] was greater than 125 µM throughout.
Take `CC(C)CC[C@@H](O)[C@@H](C)[C@H]1CCC2C3C[C@H](OS(=O)(=O)O)C4C[C@@H](OS(=O)(=O)O)CC[C@]4(C)C3=CC[C@@]21C` (some centres undefined): the EC50 turned out to be 19 µM in the assay on CCRF-CEM [5] and 128 µM in the assay on CCRF-CEM [6]. Moreover, the IC50 in assay [3] and in assay [4] was greater than 161 µM in each case.
On to `CC(C)C1(CC[C@@H](C)[C@H]2CC[C@@]3(C)C4C[C@H](OS(=O)(=O)O)C5C[C@H](OS(=O)(=O)O)[C@@H](OS(=O)(=O)O)C[C@]5(C)C4=CC[C@]23C)CC1C` (some centres undefined), for which the EC50 with CCRF-CEM [5] was 13 µM; in the assay with CCRF-CEM [6], 8 µM. Further, the results for the IC50 in assay [3] and in assay [4] were greater than 128 µM and 51 µM, respectively.
Regarding `CC(C)CCC[C@@H](COS(=O)(=O)[O-])[C@H]1CCC2C3CC=C4[C@H](O)[C@H](OS(=O)(=O)[O-])[C@H](O)C[C@]4(C)C3CC[C@@]21C.[Na+].[Na+]` (some centres undefined), the EC50 entry in the assay on CCRF-CEM [1] is listed as “No protection”.
Consider `CC(C)C(CCOS(=O)(=O)[O-])CC[C@@H](C)[C@H]1[C@@H](O)[C@H](O)C2[C@]3(O)C[C@@H](O)[C@@]4(O)C[C@@H](O)CC[C@]4(C)C3CC[C@@]21C.[Na+]` (some centres undefined), for which the EC50 result in the assay on CCRF-CEM [1] and in the assay with CCRF-CEM [7] was “No protection” throughout. Moreover, the IC50 in assay [3] and in assay [4] was greater than 164 µM throughout.
For the compound `CC(C)[C@H](CC[C@@H](C)[C@H]1C[C@H](OS(=O)(=O)[O-])[C@H]2[C@@H]3C[C@H](O)C4C[C@@H](O)CC[C@]4(C)[C@H]3CC[C@@]21C)OC1OCC(O)C(O)C1O.[Na+]` (some centres undefined), the half-maximal effective concentration (EC50) result in the assay on CCRF-CEM [1] and with CCRF-CEM [7] was “No protection” throughout. For the same compound, the IC50 in assay [3] and in assay [4] was greater than 126 µM throughout.
Take `CC(C)CCC[C@@H](COS(=O)(=O)O)[C@H]1CC[C@H]2[C@@H]3CCC4[C@H](O)[C@H](OS(=O)(=O)O)CC[C@]4(C)[C@H]3[C@@H](O)C[C@]12C` (some centres undefined): the figures for the half-maximal effective concentration (EC50) with CCRF-CEM [5] and in the assay on CCRF-CEM [6] were 157 µM and 110 µM, respectively. The results for the concentration for half-maximal inhibition (IC50) in assay [3] and in assay [4] were greater than 313 µM and greater than 157 µM, respectively.
The compound `CC(=O)O[C@H](CCC(C)C)[C@@H](C)[C@H]1CC[C@H]2[C@@H]3C[C@H](OS(=O)(=O)O)C4C[C@@H](OS(=O)(=O)O)CC[C@]4(C)[C@H]3CC[C@]12C` (some centres undefined) came in with a half-maximal effective concentration (EC50) in the assay with CCRF-CEM [5] of 13 µM. Further, the IC50 in assay [3] was greater than 149 µM.
For the compound `COC1([C@@H]2C=C3[C@H](O)C[C@]4(O)C(CC[C@@]5(C)C4[C@@H](OS(=O)(=O)[O-])[C@H](O)[C@@H]5[C@H](C)/C=C/[C@H](CO)C(C)C)[C@@]3(C)CC2)OCC(O)C(O)C1O.[Na+]` (some centres undefined), the EC50 result in the assay with CCRF-CEM [1] is reported as “No protection”. Also, the IC50 in assay [3] is 64 µM; in assay [4], greater than 64 µM.
As to `CC(CC[C@@H](C)[C@H]1CC[C@H]2[C@@H]3C[C@H](OS(=O)(=O)O)C4C[C@H](OS(=O)(=O)O)[C@@H](OS(=O)(=O)O)C[C@]4(C)[C@H]3CC[C@]12C)C(C)(C)C` (some centres undefined), the concentration for a half-maximal effect (EC50) in the assay on CCRF-CEM [5] worked out at 6 µM; with CCRF-CEM [6], 3 µM. For the same compound, the IC50 in assay [3] and in assay [4] was 41 µM in each case.
On to `C[C@H](CCC(=O)NC(CO)CS(=O)(=O)O)[C@H]1[C@@H](O)[C@H](O)[C@H]2[C@@H]3C[C@@H](O)[C@@]4(O)C[C@@H](O)CC[C@]4(C)[C@H]3CC[C@]12C` (some centres undefined), for which the EC50 entry with CCRF-CEM [1] and in the assay with CCRF-CEM [7] was “No protection” each time. For the same compound, the half-maximal inhibitory concentration (IC50) in assay [3] and in assay [4] was greater than 174 µM throughout.
As for `C=C(C)CCC[C@@H](COS(=O)(=O)O)[C@H]1CC[C@H]2[C@@H]3CC[C@]4(O)[C@H](O)[C@H](OS(=O)(=O)O)CC[C@]4(C)[C@H]3CC[C@]12C`, the EC50 in the assay on CCRF-CEM [5] came to 86 µM; in the assay on CCRF-CEM [6], 39 µM. The IC50 in assay [3] and in assay [4] was greater than 157 µM each time.
For the compound `C=C(C)CCC[C@@H](COS(=O)(=O)O)[C@H]1CC[C@H]2[C@@H]3CCC4[C@H](O)[C@H](OS(=O)(=O)O)CC[C@]4(C)[C@H]3CC[C@]12C` (some centres undefined), the EC50 with CCRF-CEM [5] is 97 µM; in the assay with CCRF-CEM [6], 161 µM. Besides, the IC50 in assay [3] and in assay [4] was greater than 161 µM throughout.
For the compound `CC(=O)O[C@H](CCC(C)C)[C@@H](C)[C@H]1CCC2C3C[C@H](OS(=O)(=O)O)C4C[C@@H](OS(=O)(=O)O)CC[C@]4(C)C3=CC[C@@]21C` (some centres undefined), the 50% effective concentration (EC50) in the assay on CCRF-CEM [5] was determined as 18 µM; in the assay with CCRF-CEM [6] it was 3 µM. Further, the IC50 in assay [3] and in assay [4] was greater than 150 µM in each case.
As for `CC(C)CCC[C@@H](COS(=O)(=O)O)[C@H]1CC[C@H]2[C@@H]3CCC4[C@H](O)[C@H](OS(=O)(=O)O)CC[C@]4(C)[C@H]3[C@@H](O)[C@@H](O)[C@]12C` (some centres undefined), the concentration for a half-maximal effect (EC50) in the assay on CCRF-CEM [5] was 122 µM; with CCRF-CEM [6], 107 µM. In addition, the IC50 in assay [3] and in assay [4] was greater than 152 µM each time.
The compound `CC(C)CC[C@@H](O)[C@@H](C)[C@H]1CC[C@H]2[C@@H]3C[C@H](OS(=O)(=O)O)C4C[C@@H](OS(=O)(=O)O)CC[C@]4(C)[C@H]3CC[C@]12C` (some centres undefined) yielded an EC50 in the assay on CCRF-CEM [5] of 48 µM. For the same compound, in assay [3], the concentration for half-maximal inhibition (IC50) is greater than 160 µM.
For the compound `CC(C)CCC[C@@H](COS(=O)(=O)O)[C@H]1CCC2C3CC=C4C[C@H](O)[C@@H](OS(=O)(=O)O)C[C@]4(C)C3CC[C@@]21C` (some centres undefined), the EC50 with CCRF-CEM [5] turned out to be 97 µM. Besides, the IC50 in assay [3] and in assay [4] was greater than 161 µM in each case.
With `CC(C)CCC[C@@H](COS(=O)(=O)O)[C@H]1CC[C@H]2[C@@H]3CC[C@H]4C[C@H](OS(=O)(=O)O)CC[C@]4(C)[C@H]3CC[C@]12C`, the concentration for a half-maximal effect (EC50) in the assay with CCRF-CEM [5] is 164 µM; in the assay on CCRF-CEM [6] it was greater than 63 µM. Also, the IC50 in assay [3] is greater than 312 µM; in assay [4], greater than 156 µM.
The matching figures for `CC(C)CCC[C@@H](COS(=O)(=O)O)[C@H]1CCC2C3CC=C4[C@@H](O)[C@H](OS(=O)(=O)O)CC[C@]4(C)C3CC[C@@]21C` (some centres undefined): 241 µM, 80 µM, greater than 322 µM and greater than 161 µM.
Consider `CC(C)[C@H](CC[C@@H](C)[C@H]1C[C@H](OS(=O)(=O)[O-])[C@H]2[C@@H]3[C@H](O)[C@H](O)C4C[C@@H](O)CC[C@]4(C)[C@H]3CC[C@@]21C)OC1OCC(O)C(O)C1O.[Na+]` (some centres undefined), for which the concentration for a half-maximal effect (EC50) entry in the assay on CCRF-CEM [1] and in the assay on CCRF-CEM [7] was “No protection” throughout. The concentration for half-maximal inhibition (IC50) with CCRF-CEM [8] was greater than 123 µM; in assay [4], 69 µM.
In the case of `CCC(C)(C)C(C)CC[C@@H](C)[C@H]1CC[C@H]2[C@@H]3C[C@H](OS(=O)(=O)O)C4C[C@H](OS(=O)(=O)O)[C@@H](OS(=O)(=O)O)C[C@]4(C)[C@H]3CC[C@]12C` (some centres undefined), the EC50 in the assay with CCRF-CEM [5] was determined as 3 µM; with CCRF-CEM [6], 7 µM. Besides, the IC50 in assay [3] is 17 µM; in assay [4], 94 µM.
The matching figures for `CC(C)C(C)CC[C@@H](C)[C@H]1CC[C@H]2[C@@H]3C[C@H](OS(=O)(=O)O)C4C[C@H](OS(=O)(=O)O)[C@@H](OS(=O)(=O)O)C[C@]4(C)[C@H]3CC[C@]12C` (some centres undefined): 6 µM, 2 µM, 56 µM and 56 µM.
